Blank lines part the entries; values can stand above or below the compound they belong to.
Experiments:
hCD1d dimer [1] = biological target: T1, hCD1d dimer (Homo sapiens, UniProt P15813); assay: Direct ELISA binding of Biotinyl PE without competitor; settings: Biotinyl PE 1μg/mL
T1 sequence (P15813 20-301 limits assumed): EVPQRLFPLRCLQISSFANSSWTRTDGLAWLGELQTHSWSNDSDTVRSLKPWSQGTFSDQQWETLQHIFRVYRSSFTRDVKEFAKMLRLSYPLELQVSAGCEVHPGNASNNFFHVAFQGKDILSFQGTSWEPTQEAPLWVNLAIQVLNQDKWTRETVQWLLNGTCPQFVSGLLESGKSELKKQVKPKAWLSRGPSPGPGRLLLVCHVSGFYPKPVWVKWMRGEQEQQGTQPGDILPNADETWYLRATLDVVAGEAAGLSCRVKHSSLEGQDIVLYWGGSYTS

hCD1c dimer [2] = biological target: T2, hCD1c dimer (Homo sapiens, UniProt P29017); assay: Direct ELISA binding of Biotinyl PE without competitor; settings: pH 4–10 tested, Biotinyl PE 1μg/mL, overnight 37°C, no competitor
T2 sequence (P29017 18-302 limits assumed): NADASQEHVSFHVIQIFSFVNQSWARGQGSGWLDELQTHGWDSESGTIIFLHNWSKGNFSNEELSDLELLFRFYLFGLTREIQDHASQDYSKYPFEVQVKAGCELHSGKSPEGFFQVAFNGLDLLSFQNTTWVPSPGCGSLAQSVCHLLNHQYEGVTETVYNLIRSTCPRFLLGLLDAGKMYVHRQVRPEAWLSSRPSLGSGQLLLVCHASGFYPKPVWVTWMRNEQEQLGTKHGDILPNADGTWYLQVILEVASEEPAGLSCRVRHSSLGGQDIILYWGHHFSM
Summary of the method: (§1)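 Biotinyl PE (1μg/mL) was incubated overnight at 37°C with hCD1 dimer or mouse IgG1 isotype control. Incubation was in PBS adjusted with HCl or NaOH to pH 4–10, in plates coated with anti-mouse IgG Fc antibody. A well without biotinylated PE at pH 7 served as background. Assays were run in triplicate.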

hCD1b dimer [3] = biological target: T3, hCD1b dimer (Homo sapiens, UniProt P29016); assay: as above; settings: pH 4–10 tested, Biotinyl PE 1μg/mL, overnight 37°C, no competitor
T3 sequence (P29016 18-303 limits assumed): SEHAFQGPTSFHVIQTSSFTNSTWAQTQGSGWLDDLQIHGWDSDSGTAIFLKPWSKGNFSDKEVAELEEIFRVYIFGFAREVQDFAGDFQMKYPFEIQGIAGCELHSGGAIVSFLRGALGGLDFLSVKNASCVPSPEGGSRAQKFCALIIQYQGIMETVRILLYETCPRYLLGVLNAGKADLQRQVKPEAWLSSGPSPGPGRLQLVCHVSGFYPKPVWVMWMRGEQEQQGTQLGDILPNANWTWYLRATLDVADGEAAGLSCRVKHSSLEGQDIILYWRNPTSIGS
Summary of the method: as §1

mouse IgG1 = assay: Direct ELISA binding of Biotinyl PE to isotype control; settings: specificity control
Summary of the method: as §1

hCD1d dimer [4] = biological target: T1, hCD1d dimer; assay: Competitive ELISA assay; assay type: binding
Summary of the method: (§2)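 Dimers are hCD1 α1–α3 fused to mouse IgG with β2m, expressed in J558L cells and purified on Protein G. Plates were coated overnight at 4°C with goat anti-mouse IgG Fc (10μg/mL, pH 9.6), then blocked 1 h. Dimer (5μg/mL), competitor lipid and Biotinyl PE (2μg/mL) in PBS were incubated overnight at 37°C and detected with HRP-avidin. Assays were run in triplicate. Ki = IC50/(1+[B-PE]/Kd), with Kd fitted from competitor-free Biotinyl PE titration.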

hCD1c dimer [5] = biological target: T2, hCD1c dimer; assay: Competitive ELISA assay; assay type: binding
Summary of the method: as §2

hCD1b dimer [6] = biological target: T3, hCD1b dimer; assay: Competitive ELISA assay; assay type: binding
Summary of the method: as §2

time to reach a peak level of binding to hCD1d (hCD1d dimer [1]; 37°C, optimal condition): 8 h
optimal pH for binding to CD1d (hCD1d dimer [1]; pH 4–10 tested, overnight 37°C, no competitor): 5-7
optimal pH for binding to CD1c (hCD1c dimer [2]): 4-5
optimal pH for binding to CD1b (hCD1b dimer [3]): 4-5
binding to mouse IgG1 (isotype control) (mouse IgG1): failed to bind
Compound: CCCCCCCC/C=C\CCCCCCCC(=O)OC[C@H](COP(=O)(O)OCCNC(=O)CCCC[C@@H]1SC[C@@H]2NC(=O)N[C@@H]21)OC(=O)CCCCCCC/C=C\CCCCCCCC [Biotinyl PE, 1,2-Dioleoyl-sn-Glycero-3-Phosphoethanolamine-N-(Biotinyl)]

Ki (hCD1d dimer [4]): 0.097 µM
Ki (hCD1c dimer [5]): 1.37 µM
Ki (hCD1b dimer [6]): 2.84 µM
Compound: CCCCCCCCCCCCCCCCCCCCCCCCCC(=O)N[C@@H](CO[C@H]1O[C@H](CO)[C@H](O)[C@H](O)[C@H]1O)[C@H](O)[C@H](O)CCCCCCCCCCCCCC [α-GalCer, α-galactosylceramide]

Compound: Mycolic acid
binding to CD1b (inhibition of Biotinyl PE binding), in words (hCD1b dimer [6]; competitive ELISA): unable to detect the binding
